This passage reports mortality and Activity results from ChEMBL document CHEMBL3045347, “Natural products-based insecticidal agents 5. Design, semisynthesis and insecticidal activity of novel 4'-substituted benzenesulfonate derivatives of 4-deoxypodophyllotoxin against Mythimna separata Walker in vivo” (2010).

SMILES strings stand for the structures. Activity calls are given as the source filed them. The rule behind the calls is not given here.

Assay [1] has as its system Mythimna separata. Briefly: In vivo insecticidal activity against pre-third-instar larval stage of Mythimna separata (Oriental armyworm) in corn leaves assessed as corrected mortality rate at 1 mg/ml treated for 3 secs before larval infestation on corn leaves measured after 20 days by leaf-dipping method. In kind it is functional. To be noted: 480 h. In a few lines: (§1)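 Leaf-dipping bioassay on pre-third-instar Mythimna separata larvae, with compounds applied at 1 mg/mL. Toosendanin, a commercial insecticide from Melia azedarach, served as the positive control.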

In assay [2] the test system is Mythimna separata. Briefly: In vivo insecticidal activity against pre-third-instar larval stage of Mythimna separata (Oriental armyworm) in corn leaves assessed as inhibition of larval pupation at 1 mg/ml treated for 3 secs before larval infestation on corn leaves by leaf-dipping method. In kind it is functional, organism-based. In a few lines: as §1
The test system of assay [3] is Mythimna separata. Briefly: In vivo insecticidal activity against pre-third-instar larval stage of Mythimna separata (Oriental armyworm) in corn leaves assessed as corrected mortality rate at 1 mg/ml treated for 3 secs before larval infestation on corn leaves measured after 10 days by leaf-dipping method. To be noted: 240 h. In kind it is functional. In a few lines: as §1

For assay [4], the system named is Mythimna separata. Briefly: In vivo insecticidal activity against pre-third-instar larval stage of Mythimna separata (Oriental armyworm) in corn leaves assessed as inhibition of adult emergence at 1 mg/ml treated for 3 secs before larval infestation on corn leaves by leaf-dipping method. It counts as functional, organism-based. In a few lines: as §1
The test system of assay [5] is Mythimna separata. Kind of assay: In vivo insecticidal activity against pre-third-instar larval stage of Mythimna separata (Oriental armyworm) in corn leaves assessed as reduction in larval movement at 1 mg/ml treated for 3 secs before larval infestation on corn leaves measured after 24 hr by leaf-dipping method. It counts as functional, organism-based. The method in brief:
as §1

The test system of assay [6] is Mythimna separata. Kind of assay: In vivo insecticidal activity against pre-third-instar larval stage of Mythimna separata (Oriental armyworm) in corn leaves assessed as induction of loss of body liquid at 1 mg/ml treated for 3 secs before larval infestation on corn leaves measured after 48 hr by leaf-dipping method. In kind it is functional, organism-based. In a few lines:
as §1

The test system of assay [7] is Mythimna separata. Briefly: In vivo insecticidal activity against pre-third-instar larval stage of Mythimna separata (Oriental armyworm) in corn leaves assessed as corrected mortality rate at 1 mg/ml treated for 3 secs before larval infestation on corn leaves measured after 30 days by leaf-dipping method. It counts as functional. To be noted: 720 h. The method in brief: as §1

In assay [8] the test system is Mythimna separata. Kind of assay: In vivo insecticidal activity against pre-third-instar larval stage of Mythimna separata (Oriental armyworm) in corn leaves assessed as induction of molting to abnormal pupae at 1 mg/ml treated for 3 secs before larval infestation on corn leaves measured after 48 hr by leaf-dipping method. In kind it is functional, organism-based. The method in brief: as §1

The subject of assay [9] is Mythimna separata. Briefly: In vivo insecticidal activity against pre-third-instar larval stage of Mythimna separata (Oriental armyworm) in corn leaves assessed as induction of larval immobility at 1 mg/ml treated for 3 secs before larval infestation on corn leaves measured after 48 hr by leaf-dipping method. In kind it is functional, organism-based. The method in brief:
as §1

As to `COc1cc([C@@H]2c3cc4c(cc3C[C@H]3COC(=O)[C@@H]32)OCO4)cc(OC)c1OC` [DESOXYPODOPHYLLOTOXIN], the mortality at 1000 µg/mL was 20.7% in assay [1], 16.7% in assay [3] and 39.3% in assay [7]. Also, the result in assay [2], in assay [4], in [5], in assay [6], in [8] and in assay [9] was Active.

On to `CCc1ccc(S(=O)(=O)Oc2c(OC)cc([C@@H]3c4cc5c(cc4C[C@H]4COC(=O)[C@@H]43)OCO5)cc2OC)cc1`, for which the mortality at 1000 µg/mL was 27.6% in assay [1], 13.3% in [3] and 35.7% in assay [7]. In addition, the outcome in assay [2], in [4], in [5], in assay [6], in assay [8] and in assay [9] was Active.

As to `COc1ccc(S(=O)(=O)Oc2c(OC)cc([C@@H]3c4cc5c(cc4C[C@H]4COC(=O)[C@@H]43)OCO5)cc2OC)cc1`, the mortality at 1000 µg/mL in assay [1] was determined as 37.9%; in assay [3] it was 33.3%; in [7], 46.4%. The result in [2], in [4], in assay [5], in [6], in assay [8] and in assay [9] was Active.

As for `COc1cc([C@@H]2c3cc4c(cc3C[C@H]3COC(=O)[C@@H]32)OCO4)cc(OC)c1OS(=O)(=O)c1cccc([N+](=O)[O-])c1`, the mortality at 1000 µg/mL in [1] stood at 27.6%; in assay [3], 26.7%; in assay [7], 60.7%. In addition, the outcome in [2], in assay [4], in assay [5], in [6], in assay [8] and in [9] was Active.

Regarding `COc1cc([C@@H]2c3cc4c(cc3C[C@H]3COC(=O)[C@@H]32)OCO4)cc(OC)c1OS(=O)(=O)c1ccccc1`, the mortality at 1000 µg/mL in assay [1] amounted to 13.8%; in [3], 16.7%; in [7], 35.7%. In addition, the result in assay [2], in assay [4], in assay [5], in assay [6], in [8] and in assay [9] was Active.

For the molecule `COc1cc([C@@H]2c3cc4c(cc3C[C@H]3COC(=O)[C@@H]32)OCO4)cc(OC)c1O` [4'-DEMETHYLDEOXYPODOPHYLLOTOXIN], the mortality at 1000 µg/mL in [1] was found to be 13.8%; in assay [3], 10%; in assay [7] it was 21.4%. Moreover, the outcome in assay [2], in [4], in [5], in assay [6], in [8] and in assay [9] was Active.

With `COc1cc([C@@H]2c3cc4c(cc3C[C@H]3COC(=O)[C@@H]32)OCO4)cc(OC)c1OS(=O)(=O)c1ccc(C)cc1`, the mortality at 1000 µg/mL in assay [1] was 10.3%; in [3] it was 3.3%; in [7] it was 21.4%. For the same molecule, the result in assay [2], in [4], in assay [5], in [6], in assay [8] and in assay [9] was Active.

Take `CC(=O)O[C@@H]1C[C@H](O)[C@@]23CO[C@@H](O)[C@]1(C)[C@@H]2C[C@@H](O)[C@]1(C)[C@@H]3C(=O)[C@H](OC(C)=O)[C@@]2(C)[C@H](c3ccoc3)C[C@H]3O[C@]321` [TOOSENDANIN]: the figures for the mortality at 1000 µg/mL in assay [1], in [3] and in assay [7] were 34.5%, 30% and 46.4%, respectively.

Consider `COc1cc([C@@H]2c3cc4c(cc3C[C@H]3COC(=O)[C@@H]32)OCO4)cc(OC)c1OS(=O)(=O)c1ccc(Br)cc1`, for which the values for the mortality at 1000 µg/mL in [1], in assay [3] and in [7] were 31%, 20% and 50%, respectively. The outcome in assay [2], in assay [4], in assay [5], in assay [6], in assay [8] and in [9] was Active.

As to `COc1cc([C@@H]2c3cc4c(cc3C[C@H]3COC(=O)[C@@H]32)OCO4)cc(OC)c1OS(=O)(=O)c1ccc(Cl)cc1`, the mortality at 1000 µg/mL in [1] came out at 10.3%; in assay [3], 10%; in assay [7], 25%. For the same molecule, the outcome in [2], in assay [4], in assay [5], in assay [6], in [8] and in [9] was Active.

Regarding `COc1cc([C@@H]2c3cc4c(cc3C[C@H]3COC(=O)[C@@H]32)OCO4)cc(OC)c1OS(=O)(=O)c1ccc(Cl)c([N+](=O)[O-])c1`, the mortality at 1000 µg/mL in assay [1] was determined as 20.7%; in assay [3] it was 3.3%; in [7], 42.9%. Moreover, the outcome in [2], in assay [4], in assay [5], in assay [6], in assay [8] and in assay [9] was Active.
